In ChEMBL document CHEMBL1221204, “Spliceostatin A targets SF3b and inhibits both splicing and nuclear retention of pre-mRNA” (Nat Chem Biol, 2007) one finds Activity and half-life data, which are given here for four molecules.

Activity calls are given as the source filed them. The rule behind the calls is not given here.

The test system of data set [1] is HeLa. Kind of data set: Induction of truncated p27 expression in human HeLa cells at 1 to 1000 nM by Western blot analysis. The class given is functional, cell-based. For orientation: Immunoblotting shows a protein as a band on a membrane.
Data set [2] concerns the target Splicing factor 3B subunit 3 (Homo sapiens) (UniProt Q15393). Description: Binding affinity to SAP130 in human HeLa cells at 2 uM by LC-MS/MS analysis.
In data set [3] the target is Splicing factor 3B subunit 1 (Homo sapiens) (UniProt O75533). Kind of data set: Binding affinity to SAP155 in human HeLa cells at 2 uM by LC-MS/MS analysis.
Splicing factor 3B subunit 1 (Homo sapiens), sequence (O75533 whole entry, looked up): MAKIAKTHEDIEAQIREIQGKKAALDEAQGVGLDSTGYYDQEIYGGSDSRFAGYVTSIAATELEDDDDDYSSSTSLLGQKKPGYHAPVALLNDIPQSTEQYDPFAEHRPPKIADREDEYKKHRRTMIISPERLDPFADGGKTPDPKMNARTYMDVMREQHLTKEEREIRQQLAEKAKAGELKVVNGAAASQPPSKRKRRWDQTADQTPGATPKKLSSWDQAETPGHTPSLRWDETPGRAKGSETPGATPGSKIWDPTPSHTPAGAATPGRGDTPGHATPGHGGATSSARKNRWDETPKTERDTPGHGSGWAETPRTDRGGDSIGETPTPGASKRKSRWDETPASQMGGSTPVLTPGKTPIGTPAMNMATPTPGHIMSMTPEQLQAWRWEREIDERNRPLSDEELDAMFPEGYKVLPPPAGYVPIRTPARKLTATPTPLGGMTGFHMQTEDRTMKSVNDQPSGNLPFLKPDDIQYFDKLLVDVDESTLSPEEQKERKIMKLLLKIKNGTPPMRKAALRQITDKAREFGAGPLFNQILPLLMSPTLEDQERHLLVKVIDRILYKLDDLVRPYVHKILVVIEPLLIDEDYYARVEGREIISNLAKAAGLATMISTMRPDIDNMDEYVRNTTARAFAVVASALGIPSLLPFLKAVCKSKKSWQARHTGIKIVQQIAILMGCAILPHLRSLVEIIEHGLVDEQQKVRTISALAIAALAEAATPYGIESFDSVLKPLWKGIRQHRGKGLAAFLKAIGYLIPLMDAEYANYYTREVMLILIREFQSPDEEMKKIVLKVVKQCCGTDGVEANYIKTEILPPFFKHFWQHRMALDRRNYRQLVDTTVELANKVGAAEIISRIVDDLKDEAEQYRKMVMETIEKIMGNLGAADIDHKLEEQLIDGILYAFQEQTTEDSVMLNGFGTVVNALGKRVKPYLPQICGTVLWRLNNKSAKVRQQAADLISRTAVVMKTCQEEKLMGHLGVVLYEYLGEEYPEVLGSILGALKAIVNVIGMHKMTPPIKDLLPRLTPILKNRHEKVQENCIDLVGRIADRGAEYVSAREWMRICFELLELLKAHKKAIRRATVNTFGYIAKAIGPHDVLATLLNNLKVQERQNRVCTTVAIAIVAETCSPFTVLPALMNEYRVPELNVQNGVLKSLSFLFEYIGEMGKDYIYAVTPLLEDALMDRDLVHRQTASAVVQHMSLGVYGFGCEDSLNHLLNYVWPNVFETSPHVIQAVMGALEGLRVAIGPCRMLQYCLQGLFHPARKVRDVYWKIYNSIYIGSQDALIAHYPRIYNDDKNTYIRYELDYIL
In data set [4] the target is T1, Splicing factor 3B subunit 2 (Homo sapiens) (UniProt Q13435).
T1 sequence (whole entry): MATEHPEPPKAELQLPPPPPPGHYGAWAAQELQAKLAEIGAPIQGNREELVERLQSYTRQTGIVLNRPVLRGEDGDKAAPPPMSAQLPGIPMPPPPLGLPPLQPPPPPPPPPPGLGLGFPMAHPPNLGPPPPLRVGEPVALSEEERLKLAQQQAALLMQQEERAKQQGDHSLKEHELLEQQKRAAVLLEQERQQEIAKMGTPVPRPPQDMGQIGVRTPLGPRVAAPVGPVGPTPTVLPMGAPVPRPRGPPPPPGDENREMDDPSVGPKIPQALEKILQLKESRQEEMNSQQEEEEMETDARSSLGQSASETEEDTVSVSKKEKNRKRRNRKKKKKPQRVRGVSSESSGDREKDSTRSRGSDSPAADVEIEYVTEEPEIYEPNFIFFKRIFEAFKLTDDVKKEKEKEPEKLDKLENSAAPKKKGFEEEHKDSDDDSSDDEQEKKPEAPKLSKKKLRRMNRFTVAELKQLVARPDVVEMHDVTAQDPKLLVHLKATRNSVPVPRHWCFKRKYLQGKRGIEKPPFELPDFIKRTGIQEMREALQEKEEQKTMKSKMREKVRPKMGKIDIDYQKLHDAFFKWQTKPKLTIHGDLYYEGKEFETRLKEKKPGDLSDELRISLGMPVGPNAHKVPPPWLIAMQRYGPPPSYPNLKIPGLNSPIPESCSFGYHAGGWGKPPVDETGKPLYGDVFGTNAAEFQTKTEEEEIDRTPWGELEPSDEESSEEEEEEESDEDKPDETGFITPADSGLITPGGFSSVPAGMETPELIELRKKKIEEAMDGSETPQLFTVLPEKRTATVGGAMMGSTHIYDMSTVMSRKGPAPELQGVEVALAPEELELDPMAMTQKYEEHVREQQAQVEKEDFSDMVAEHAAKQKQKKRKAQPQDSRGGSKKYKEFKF
Description: Binding affinity to SAP145 in human HeLa cells at 2 uM by LC-MS/MS analysis. In kind it is cell-based.

The test system of data set [5] is SF3b complex (Homo sapiens). Description: Binding affinity to SF3b SAP155/SAP145/SAP130 complex in human HeLa cells at 2 uM by Western blotting.
Data set [6] has as its system HeLa. Description: Induction of p27 expression in human HeLa cells at 1 to 100 ng/ml after 14 hrs by immunoblotting. The class given is functional, cell-based. In short, it runs like this: (§1)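 Human cell lines (HeLa, HEK 293T, MCF7, A549) cultured in DMEM with 10% heat-inactivated FBS. Cells treated with graded FR901464 concentrations for 14 h. Extracts immunoblotted for p27 and the truncated p27* form, with chemiluminescent detection.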

For data set [7], the system named is HeLa. Kind of data set: Induction of truncated p27 expression in human HeLa cells at 100 ng/ml after 14 hrs in presence of […] proteasome inhibitor MG132. In kind it is functional, cell-based.
The test system of data set [8] is MCF7. Kind of data set: Induction of truncated p27 expression in human MCF7 cells at 1 to 100 ng/ml after 14 hrs by immunoblotting. In kind it is functional, cell-based. In short, it runs like this: as §1
The subject of data set [9] is A549. Description: Induction of p27 expression in human A549 cells at 1 to 100 ng/ml after 14 hrs by immunoblotting. The class given is functional, cell-based. Put shortly: as §1
Data set [10] addresses Cyclin-dependent kinase 2 (Homo sapiens) (UniProt P24941). Kind of data set: Induction of CDK2 in HEK293T cells transfected with FLAG-tagged truncated p27 at 200 nM by autoradiography. In kind it is cell-based. The conditions noted are these: HEK-293T. Put shortly:
(§2)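 HEK 293T cells were transfected with pcDNA3.1, FLAG-p27 or FLAG-p27*, or were treated with MeOH, FR901464 (20, 200 nM) or SSA (190 nM). CDK2 was immunoprecipitated and its kinase activity read by autoradiography with histone H1 and (gamma-32P)ATP. Associated proteins were detected by western blotting.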

In data set [11] the test system is A549. Kind of data set: Induction of truncated p27 expression in human A549 cells at 1 to 100 ng/ml after 14 hrs by immunoblotting. In kind it is functional, cell-based. In short, it runs like this: as §1
In data set [12] the test system is HeLa. Kind of data set: Induction of CDK4 expression in human HeLa cells at 100 ng/ml after 14 hrs by Western blotting. The class given is functional, cell-based.
For data set [13], the target named is Cyclin-dependent kinase 2 (Homo sapiens) (UniProt P24941). Description: Induction of CDK2 in HEK293T cells transfected with FLAG-tagged p27 at 20 nM by Western blot analysis. In kind it is cell-based. The settings on record: HEK-293T. Put shortly:
as §2

For data set [14], the system named is HeLa. Description: Induction of p27 expression in human HeLa cells at 100 ng/ml after 14 hrs in presence of […] proteasome inhibitor MG132. In kind it is functional, cell-based.
In data set [15] the test system is MCF7. Kind of data set: Induction of p27 expression in human MCF7 cells at 1 to 100 ng/ml after 14 hrs by immunoblotting. The class given is functional, cell-based. In short, it runs like this: as §1
Data set [16] has as its system HEK-293T. Kind of data set: Induction of truncated p27 expression in HEK293T cells at 1 to 100 ng/ml after 14 hrs by immunoblotting. In kind it is functional, cell-based. The conditions noted are these: Homo sapiens. Put shortly:
as §1

The test system of data set [17] is HeLa. Description: Induction of p16 expression in human HeLa cells at 100 ng/ml after 16 hrs by Western blotting. In kind it is functional, cell-based. Put shortly: (§3)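 HeLa cells grown in DMEM with 10% FBS and treated with FR901464 at 100 ng ml-1 for 16 h. Lysates prepared by sonication in ice-cold IP buffer with protease inhibitors. Proteins separated by SDS-PAGE and immunoblotted with anti-p16, anti-p21 and anti-p27 antibodies; chemiluminescence detection.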

Data set [18] has as its system HEK-293T. Description: Induction of p27 expression in HEK293T cells at 1 to 100 ng/ml after 14 hrs by immunoblotting. In kind it is functional, cell-based. The conditions noted are these: Homo sapiens. In short, it runs like this: as §1
Data set [19] is described as follows: Half life of the compound in culture medium by HPLC analysis. In kind it is physicochemical.
The test system of data set [20] is HeLa. Description: Induction of cyclin A expression in human HeLa cells at 100 ng/ml after 14 hrs by Western blotting. The class given is functional, cell-based.
In data set [21] the target is Cyclin-dependent kinase 2 (Homo sapiens) (UniProt P24941). Kind of data set: Induction of CDK2 in HEK293T cells transfected with FLAG-tagged p27 at 200 nM by autoradiography. In kind it is cell-based. The settings on record: HEK-293T. In short, it runs like this: as §2
The test system of data set [22] is HeLa. Kind of data set: Induction of p21 expression in human HeLa cells at 100 ng/ml after 16 hrs by Western blotting. In kind it is functional, cell-based. Put shortly: as §3
In data set [23] the test system is HeLa. Kind of data set: Induction of CDK6 expression in human HeLa cells at 100 ng/ml after 14 hrs by Western blotting. The class given is functional, cell-based.
For data set [24], the system named is HEK-293T. Kind of data set: Induction of FLAG-tagged p27 expression in HEK293T cells at 100 ng/ml after 14 hrs by Western blotting. The class given is functional, cell-based. The settings on record: Homo sapiens.
The test system of data set [25] is HeLa. Description: Induction of p27 expression in human HeLa cells at 100 ng/ml after 16 hrs by Western blotting. In kind it is functional, cell-based. In short, it runs like this: as §3
For data set [26], the target named is Cyclin-dependent kinase 2 (Homo sapiens) (UniProt P24941). Kind of data set: Induction of CDK2 in HEK293T cells transfected with FLAG-tagged truncated p27 at 20 nM by Western blot analysis. The settings on record: HEK-293T. The class given is cell-based. In short, it runs like this: as §2
Data set [27] deals with HeLa. Kind of data set: Induction of CDK2 expression in human HeLa cells at 100 ng/ml after 14 hrs by Western blotting. The class given is functional, cell-based.
For data set [28], the system named is HeLa. Description: Induction of truncated p27 expression in human HeLa cells up to 500 nM after 14 hrs by Western blotting. The class given is functional, cell-based. In short, it runs like this: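 HeLa cells were exposed for 14 h to 1, 3, 10, 30, 100 and 300 ng ml-1. Cell extracts were immunoblotted for p27 and its C-terminally truncated form p27*, with chemiluminescent read-out.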

Data set [29] concerns COS-7. Kind of data set: Induction of subcellular localization in truncated p27 in african green monkey COS7 cells at 10 ng/ml after 6 hrs by immunofluorescence assay. The conditions noted are these: Chlorocebus aethiops. In kind it is functional, cell-based.
The test system of data set [30] is COS-7. Description: Induction of subcellular localization in p27 in african green monkey COS7 cells at 10 ng/ml after 6 hrs by immunofluorescence assay. The class given is functional, cell-based. The settings on record: Chlorocebus aethiops.

Splicing factor 3B subunit 3 (Homo sapiens), sequence (Q15393 whole entry, looked up): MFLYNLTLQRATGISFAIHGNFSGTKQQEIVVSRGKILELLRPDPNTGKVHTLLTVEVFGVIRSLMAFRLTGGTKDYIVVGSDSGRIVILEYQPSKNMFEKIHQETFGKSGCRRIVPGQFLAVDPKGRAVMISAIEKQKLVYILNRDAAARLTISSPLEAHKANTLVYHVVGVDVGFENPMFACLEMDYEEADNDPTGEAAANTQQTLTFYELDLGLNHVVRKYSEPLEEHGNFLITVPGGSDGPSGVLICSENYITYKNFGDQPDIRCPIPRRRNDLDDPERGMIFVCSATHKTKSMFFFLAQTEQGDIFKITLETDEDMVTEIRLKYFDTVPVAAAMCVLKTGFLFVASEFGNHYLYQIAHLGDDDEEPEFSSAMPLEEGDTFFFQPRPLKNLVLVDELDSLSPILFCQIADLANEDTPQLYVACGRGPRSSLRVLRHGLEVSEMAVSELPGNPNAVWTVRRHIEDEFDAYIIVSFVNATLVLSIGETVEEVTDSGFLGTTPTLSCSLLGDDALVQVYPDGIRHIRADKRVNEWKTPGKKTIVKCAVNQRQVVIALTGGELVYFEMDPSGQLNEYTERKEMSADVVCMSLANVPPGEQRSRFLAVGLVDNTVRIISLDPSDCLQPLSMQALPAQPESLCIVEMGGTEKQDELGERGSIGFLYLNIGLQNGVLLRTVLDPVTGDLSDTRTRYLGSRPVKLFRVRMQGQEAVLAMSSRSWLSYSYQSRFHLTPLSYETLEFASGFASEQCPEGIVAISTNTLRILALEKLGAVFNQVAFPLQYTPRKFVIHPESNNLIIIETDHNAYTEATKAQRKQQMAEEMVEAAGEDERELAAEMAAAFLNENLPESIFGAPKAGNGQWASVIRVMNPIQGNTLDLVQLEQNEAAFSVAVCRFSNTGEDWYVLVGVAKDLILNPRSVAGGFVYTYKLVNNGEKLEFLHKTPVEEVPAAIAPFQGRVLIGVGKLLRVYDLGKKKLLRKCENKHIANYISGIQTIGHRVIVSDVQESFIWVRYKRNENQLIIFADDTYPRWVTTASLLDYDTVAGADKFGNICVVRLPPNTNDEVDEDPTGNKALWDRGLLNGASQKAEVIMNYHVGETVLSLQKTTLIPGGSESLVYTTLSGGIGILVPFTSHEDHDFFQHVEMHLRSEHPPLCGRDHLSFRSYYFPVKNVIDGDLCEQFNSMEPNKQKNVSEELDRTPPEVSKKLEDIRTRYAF

Consider `CC(=O)O[C@@H](C)/C=C\C(=O)N[C@@H]1C[C@H](C)[C@H](C/C=C(C)/C=C/[C@H]2O[C@](C)(OCCNC(=O)CCCCCNC(=O)CCCCCNC(=O)CCCC[C@@H]3SC[C@@H]4NC(=O)N[C@@H]43)C[C@@]3(CO3)[C@@H]2O)O[C@@H]1C`, for which the result (in the data set on HeLa [1]; in [2]; in data set [3]; in data set [4]; in [5]) was Active.
Turning to `CC(=O)O[C@@H](C)/C=C\C(=O)N[C@@H]1C[C@H](C)[C@H](C/C=C(C)/C=C/[C@H]2O[C@](C)(O)CC3(CO3)[C@@H]2O)O[C@@H]1C` (single isomer, unassigned), the result in the data set on HeLa [6], in the data set on HeLa [7], in the data set on MCF7 [8], in the data set on A549 [9], with A549 [11] and in the data set on HeLa [12] was Active. The result in the data set on HeLa [14], in the data set on MCF7 [15], in the data set on HEK-293T [16], in the data set with HeLa [17], in the data set on HEK-293T [18] and in the data set with HeLa [20] was Active. The result (in data set [21]; in the data set with HeLa [22]; in the data set with HeLa [23]; in the data set with HEK-293T [24]; in the data set on HeLa [25]; in the data set on HeLa [27]) was Active. The outcome in [10], in data set [13] and in [26] was inactive. Moreover, in data set [19], the half-life amounted to 45 min.
With `CO[C@]1(C)C[C@@]2(CO2)[C@H](OC(C)=O)[C@@H](/C=C/C(C)=C/C[C@@H]2O[C@H](C)[C@H](NC(=O)/C=C\[C@H](C)OC(C)=O)C[C@@H]2C)O1`, the result in the data set with HeLa [28] was inactive.
Take `CCC(=C/[C@H](C)C/C=C/C(C)=C/[C@@H](C)C(=O)[C@@H](C)[C@H](O)[C@@H](C)C/C(C)=C/C(=O)O)/C=C/[C@@H]1OC(=O)C=C[C@@H]1C`: the outcome in the data set on COS-7 [29] and with COS-7 [30] was Active.

The half-life is the time in which the quantity being followed falls by half.
